Reference: ChEMBL document CHEMBL1154089, “Novel N-(3-carboxyl-9-benzyl-beta-carboline-1-yl)ethylamino acids: synthesis, anti-tumor evaluation, intercalating determination, 3D QSAR analysis and docking investigation” (Eur J Med Chem, 2009)

Tests used:
Mus musculus [1] = test: Toxicity in ICR mouse assessed as heart necropsy at > 500 mg/kg, ip after 7 days; format: organism-based; design: dose 500 mg/kg, route intraperitoneal; conditions: in vivo, 168 h
Outline: (§1)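 Mice fasted overnight with free access to water, then given a single i.p. injection of 150, 300 or 500 mg/kg in 0.2 ml of 0.9% saline. Groups of 12 (six male, six female). Animals were watched continuously for up to 7 days for abnormal behaviour (tremor, twitch, jumping, tetanus, supination) or death. They were sacrificed on day 7, and heart, liver and kidneys were checked macroscopically. LD50 was estimated graphically.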

HeLa = test: Cytotoxicity against human HeLa cells after 48 hrs by MTT assay; format: functional, cell-based
Outline: (§2)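 Cells grown in DMEM or RPMI-1640 with 10% FBS plus penicillin/streptomycin. Seeded at 5 × 10^4 cells/ml and given 4 h at 37 °C in 5% CO2 before the medium was replaced with compound (0.1–400 µM, DMSO vehicle; vehicle control 1% DMSO). After 48 h, MTT added (final 0.5 mg/ml) for 4 h. Formazan dissolved in DMSO and read at 570 nm. IC50 is the concentration giving 50% growth inhibition.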

[2] = Cytotoxicity against human MES-SA cells after 48 hrs by MTT assay; format: functional, cell-based; outline: as §2
Mus musculus [3] = test: Toxicity in ICR mouse assessed as death at > 500 mg/kg, ip after 7 days; format: organism-based; design: dose 500 mg/kg, route intraperitoneal; conditions: in vivo, 168 h; outline: as §1
Mus musculus [4] = test: Toxicity in ICR mouse assessed as jumping at > 500 mg/kg, ip after 7 days; format: organism-based; design: dose 500 mg/kg, route intraperitoneal; conditions: in vivo, 168 h; outline: as §1
Mus musculus [5] = test: Toxicity in ICR mouse assessed as tetanus at > 500 mg/kg, ip after 7 days; format: organism-based; design: dose 500 mg/kg, route intraperitoneal; conditions: in vivo, 168 h; outline: as §1
HepG2 = test: Cytotoxicity against human HepG2 cells after 48 hrs by MTT assay; format: functional, cell-based; conditions: HepG2, 48 h; outline: as §2
Mus musculus [6] = test: Toxicity in mouse S180 cells xenografted in ICR mouse assessed as spleen index at 89 umol/kg, ip administered 24 hrs after tumor implantation once daily for 7 consecutive days measured after 24 hrs last post dose; format: organism-based, CCRF S-180; conditions: in vivo
Outline: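 S180-bearing male ICR mice (n = 12) received 89 µmol/kg i.p. daily in 0.2 ml saline for 7 days. Killed under ether 24 h after the last dose; spleens excised and weighed. Spleen index given as mean ± SD, […] body weight.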

Mus musculus [7] = test: Toxicity in ICR mouse assessed as supination at > 500 mg/kg, ip after 7 days; format: organism-based; design: dose 500 mg/kg, route intraperitoneal; conditions: in vivo, 168 h; outline: as §1
Mus musculus [8] = test: Toxicity in ICR mouse assessed as kidneys necropsy at > 500 mg/kg, ip after 7 days; format: organism-based, Kidney; design: dose 500 mg/kg, route intraperitoneal; conditions: in vivo, 168 h; outline: as §1
CCRF S-180 [9] = test: Antitumor activity against mouse S180 cells xenografted in ICR mouse assessed as decrease in tumor weight at 89 umol/kg, ip administered 24 hrs after tumor implantation once daily for 7 consecutive days measured after 24 hrs last post dose; format: functional
Outline: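 Male ICR mice, 10–12 weeks old. Solid tumors from 1 × 10^7 viable S180 ascites cells in 0.2 ml 0.9% saline, injected s.c. at the right armpit. Random allocation at 24 h, 12 per group. Dosed i.p. daily in 0.2 ml 0.9% saline for 7 days. Saline-only negative control; cytarabine 89 µmol/kg positive control. Tumors excised and weighed 24 h after the last dose. ANOVA used for statistics.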

Mus musculus [10] = test: Toxicity in ICR mouse assessed as tremor at > 500 mg/kg, ip after 7 days; format: organism-based; design: dose 500 mg/kg, route intraperitoneal; conditions: in vivo, 168 h; outline: as §1
[11] = Cytotoxicity against human H1299 cells after 48 hrs by MTT assay; format: functional, cell-based; conditions: NCI-H1299, 48 h; outline: as §2
Mus musculus [12] = test: Toxicity in mouse S180 cells xenografted in ICR mouse assessed as increase in body weight at 89 umol/kg, ip administered 24 hrs after tumor implantation once daily for 7 consecutive days measured after 24 hrs last post dose; format: organism-based, CCRF S-180; conditions: in vivo
Outline: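 S180-bearing male ICR mice, n = 12 per group, given 89 µmol/kg i.p. daily in 0.2 ml 0.9% saline for 7 days, starting 24 h after s.c. implantation. Animals weighed daily. Result expressed as body-weight increase from the start of treatment, in g, mean ± SD.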

HL-60 = test: Cytotoxicity against human HL60 cells after 48 hrs by MTT assay; format: functional, cell-based; conditions: HL-60, 48 h; outline: as §2
Mus musculus [13] = test: Toxicity in ICR mouse assessed as liver necropsy at > 500 mg/kg, ip after 7 days; format: organism-based; design: dose 500 mg/kg, route intraperitoneal; conditions: in vivo, 168 h; outline: as §1
CCRF S-180 [14] = test: Antitumor activity against mouse S180 cells xenografted in ICR mouse assessed as inhibition of tumor growth at 89 umol/kg, ip administered 24 hrs after tumor implantation once daily for 7 consecutive days measured after 24 hrs last post dose; format: functional; conditions: CCRF S-180, ip
Outline: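 S180 solid tumors in male ICR mice (10–12 weeks), 1 × 10^7 cells s.c. at the right armpit. Mice randomized at 24 h, n = 12 per group, and dosed i.p. daily in 0.2 ml 0.9% saline for 7 days. Tumors weighed 24 h after the final dose. Inhibition (%) = [(A − B)/A] × 100, where A is the mean tumor weight of saline controls and B is the mean of the treated group.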

Mus musculus [15] = test: Toxicity in ICR mouse assessed as twitch at > 500 mg/kg, ip after 7 days; format: organism-based; design: dose 500 mg/kg, route intraperitoneal; conditions: in vivo, 168 h; outline: as §1

SMILES	Activity (Mus musculus [1])	IC50 (HeLa) [µM]	IC50 [2] [µM]	Activity (Mus musculus [3])	Activity (Mus musculus [4])	Activity (Mus musculus [5])	IC50 (HepG2) [µM]	Activity (Mus musculus [6]) [mg/g]	Activity (Mus musculus [7])	Activity (Mus musculus [8])	Activity (CCRF S-180 [9]) [g]	Activity (Mus musculus [10])	IC50 [11] [µM]	Activity (Mus musculus [12]) [g]	IC50 (HL-60) [µM]	Activity (Mus musculus [13])	inhibition in vivo at 89 µmol/kg (CCRF S-180 [14]) [%]	Activity (Mus musculus [15])
O=C(O)CNCCc1nc(C(=O)O)cc2c3ccccc3n(Cc3ccccc3)c12	Non-toxic	> 400	178	Non-toxic	Non-toxic	Non-toxic	> 400	13.1	Non-toxic	Non-toxic	1.47	Non-toxic	75.6	11.34	> 400	Non-toxic	11	Non-toxic
O=C(O)c1cc2c3ccccc3n(Cc3ccccc3)c2c(CCN[C@@H](CO)C(=O)O)n1		210	136				174	10.5			1.07		83.8	11.46	23.5		35.3	
O=C(O)c1cc2c3ccccc3n(Cc3ccccc3)c2c(CCN[C@@H](Cc2c[nH]c3ccccc23)C(=O)O)n1		393	11.7				107	11.7			0.85		57.3	11.67	102		47.2	
O=C(O)C[C@H](NCCc1nc(C(=O)O)cc2c3ccccc3n(Cc3ccccc3)c12)C(=O)O	Non-toxic	99.3	13	Non-toxic	Non-toxic	Non-toxic	114	13	Non-toxic	Non-toxic	1.08	Non-toxic	69	10.11	43.2	Non-toxic	34.7	Non-toxic
O=C(O)c1cc2c3ccccc3n(Cc3ccccc3)c2c(CCN2C(=O)CCC2C(=O)O)n1 (stereo not given)		> 400	45.9				> 400	12.2			0.94		97.6	12.24	112		43	
O=C(O)c1cc2c3ccccc3n(Cc3ccccc3)c2c(CCN[C@@H](Cc2ccccc2)C(=O)O)n1	Non-toxic	51.7	11	Non-toxic	Non-toxic	Non-toxic	114	14.4	Non-toxic	Non-toxic	1.56	Non-toxic	59.3	9.74	31.8	Non-toxic	5.2	Non-toxic
CC(C)C[C@H](NCCc1nc(C(=O)O)cc2c3ccccc3n(Cc3ccccc3)c12)C(=O)O		189	71.2				176	10.9			1.51		69.9	9.04	45.2		8.7	
Nc1ccn([C@@H]2O[C@H](CO)[C@@H](O)[C@@H]2O)c(=O)n1 [CYTARABINE]											0.74						54.8	
O=C(O)c1cc2c3ccccc3n(Cc3ccccc3)c2c(CCN[C@@H](Cc2c[nH]cn2)C(=O)O)n1		136	14.5				70.7	11.9			1.49		20	11.87	160		9.7	
CC(C)[C@@H](NCCc1nc(C(=O)O)cc2c3ccccc3n(Cc3ccccc3)c12)C(=O)O		290	175				> 400	10.2			0.76		199	10.23	> 400		53.8	
O=C(O)c1cc2c3ccccc3n(Cc3ccccc3)c2c(CCN2CCC[C@H]2C(=O)O)n1		161	55.2				107	12.1			1.53		75.5	12.07	28.4		7.2	
CC[C@H](C)[C@H](NCCc1nc(C(=O)O)cc2c3ccccc3n(Cc3ccccc3)c12)C(=O)O	Non-toxic	200	181	Non-toxic	Non-toxic	Non-toxic	254	13.6	Non-toxic	Non-toxic	1.62	Non-toxic	69	13.56	33.2	Non-toxic	1.6	Non-toxic
O=C(O)c1cc2c3ccccc3n(Cc3ccccc3)c2c(CCN[C@@H](Cc2ccc(O)cc2)C(=O)O)n1	Non-toxic	209	59.3	Non-toxic	Non-toxic	Non-toxic	127	13.6	Non-toxic	Non-toxic	0.85	Non-toxic	72.5	13.62	24	Non-toxic	48.6	Non-toxic
CSCC[C@H](NCCc1nc(C(=O)O)cc2c3ccccc3n(Cc3ccccc3)c12)C(=O)O		26.5	86.4				108	11.8			1.63		100	9.12	182		1.5	
C[C@@H](O)[C@H](NCCc1nc(C(=O)O)cc2c3ccccc3n(Cc3ccccc3)c12)C(=O)O	Non-toxic	221	218	Non-toxic	Non-toxic	Non-toxic	> 400	11.4	Non-toxic	Non-toxic	2.12	Non-toxic	86.4	11.37	50.4	Non-toxic	-29.1	Non-toxic
N=C(N)NCCC[C@H](NCCc1nc(C(=O)O)cc2c3ccccc3n(Cc3ccccc3)c12)C(=O)O	Non-toxic	259	68.2	Non-toxic	Non-toxic	Non-toxic	161	12.7	Non-toxic	Non-toxic	1.03	Non-toxic	86.4	11.19	40.9	Non-toxic	37.7	Non-toxic
